Results as given in ChEMBL document CHEMBL4014308, “Amphiphilic Tobramycin-Lysine Conjugates Sensitize Multidrug Resistant Gram-Negative Bacteria to Rifampicin and Minocycline” (J Med Chem, 2017).
In brackets after ≈: the same amount, converted by molar mass. Activity calls are given as the source filed them. The calls are words filed in the database; no cut-off is given here.

Key:
Assay type in all cases: functional
[1] = test system: Pseudomonas aeruginosa; test: Antibacterial activity against Pseudomonas aeruginosa PAO1 after 18 hrs by microtiter dilution assay
Method in brief: (§1)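 Broth microdilution following CLSI guidelines. An overnight culture was adjusted to 0.5 McFarland in saline, then diluted 1:50 in Mueller-Hinton broth. This inoculum was added in equal volume to 2-fold serial dilutions of agent in MHB and incubated 18 h at 37 °C. MIC was the lowest concentration with no visible growth.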

[2] = test system: Pseudomonas aeruginosa; test: Antibacterial activity against multidrug/extremely drug-resistant/colistin-susceptible Pseudomonas aeruginosa isolate 100036 after 18 hrs by microtiter dilution assay; method in brief: as §1
[3] = test system: Pseudomonas aeruginosa; test: Antibacterial activity against multidrug/extremely drug-resistant/colistin-susceptible Pseudomonas aeruginosa isolate 101885 after 18 hrs by microtiter dilution assay; method in brief: as §1
[4] = test system: Pseudomonas aeruginosa; test: Antibacterial activity against multidrug/extremely drug-resistant/colistin-susceptible Pseudomonas aeruginosa isolate P259-96918 after 18 hrs by microtiter dilution assay; method in brief: as §1
[5] = test system: Pseudomonas aeruginosa; test: Antibacterial activity against multidrug/extremely drug-resistant/colistin-susceptible Pseudomonas aeruginosa isolate P262-101856 after 18 hrs by microtiter dilution assay; method in brief: as §1
[6] = test system: Pseudomonas aeruginosa; test: Antibacterial activity against multidrug/extremely drug-resistant/colistin-susceptible Pseudomonas aeruginosa isolate P264-104354 after 18 hrs by microtiter dilution assay; method in brief: as §1
[7] = test system: Pseudomonas aeruginosa; test: Antibacterial activity against multidrug/extremely drug-resistant/colistin-resistant Pseudomonas aeruginosa isolate 91433 after 18 hrs by microtiter dilution assay; method in brief: as §1
[8] = test system: Pseudomonas aeruginosa; test: Antibacterial activity against multidrug/extremely drug-resistant/colistin-resistant Pseudomonas aeruginosa isolate 101243 after 18 hrs by microtiter dilution assay; method in brief: as §1
[9] = test system: Acinetobacter baumannii; test: Antibacterial activity against multidrug-resistant Acinetobacter baumannii AB027 after 18 hrs by microtiter dilution assay; details: AB027, 18 h; method in brief: as §1
[10] = test system: Acinetobacter baumannii; test: Antibacterial activity against multidrug-resistant Acinetobacter baumannii AB030 after 18 hrs by microtiter dilution assay; details: AB030, 18 h; method in brief: as §1
[11] = test system: Acinetobacter baumannii; test: Antibacterial activity against multidrug-resistant Acinetobacter baumannii AB031 after 18 hrs by microtiter dilution assay; details: AB031, 18 h; method in brief: as §1
[12] = test system: Acinetobacter baumannii; test: Antibacterial activity against multidrug-resistant Acinetobacter baumannii 110193 after 18 hrs by microtiter dilution assay; details: Acinetobacter baumannii, 110193, 18 h; method in brief: as §1
[13] = test system: Enterobacter cloacae; test: Antibacterial activity against multidrug-resistant Enterobacter cloacae 117029 after 18 hrs by microtiter dilution assay; details: Enterobacter cloacae, 117029, 18 h; method in brief: as §1
[14] = test system: Klebsiella pneumoniae; test: Antibacterial activity against multidrug-resistant Klebsiella pneumoniae 116381 after 18 hrs by microtiter dilution assay; details: Klebsiella pneumoniae, 116381, 18 h; method in brief: as §1
[15] = test system: Pseudomonas aeruginosa; test: Bactericidal activity against Pseudomonas aeruginosa PAO1 at 4 times antibacterial MIC after 6 hrs
Method in brief: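 Time-kill with P. aeruginosa PAO1. A 0.5 McFarland suspension was diluted 1:50 in LB broth and exposed to agent in PBS (pH 7.2) at 1/2×, 1×, 2× or 4× MIC at 37 °C for 6 h. Samples at 0, 10, 30, 60, 90, 120, 240 and 360 min were serially diluted in PBS, plated on LB agar, and colonies counted after 20 h at 37 °C.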

[16] = test system: Pseudomonas aeruginosa; test: Bactericidal activity against Pseudomonas aeruginosa PAO1 at 0.125 times antibacterial MIC after 6 hrs
[17] = test system: Pseudomonas aeruginosa; test: Antibacterial activity against Pseudomonas aeruginosa PAO1 assessed as ratio of MIC after 25 serial passages to MIC before 25 serial passages by microtiter dilution assay
Method in brief: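 Sequential passaging of wild-type PAO1 with single drugs or drug combinations. MIC was tested in MHB for 18 h. Cells from the well at half the MIC were adjusted to 0.5 McFarland in saline, diluted 1:50 in fresh MHB and used for the next MIC test. This was repeated for 25 passages, and the fold change in MIC was plotted against passage number.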

[18] = test system: Pseudomonas aeruginosa; test: Antibacterial activity against multidrug/extremely drug-resistant/colistin-susceptible Pseudomonas aeruginosa isolate P262-101856 infected in Galleria mellonella assessed as mortality at 75 mg/kg after 24 hrs relative to control; details: isolate P262-101856, 24 h
Method in brief: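 Galleria mellonella larvae (about 250 mg, used within 7 days; 15 per group) were injected with 10 µL of XDR P. aeruginosa P262 at 1.0×10^3 CFU/mL. At 2 h they received a single 10 µL injection: monotherapy at 75 mg/kg, or combinations at 12.5+12.5 to 75+75 mg/kg. PBS vehicle served as control. Survival was scored over 24 h at 37 °C.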

[19] = test system: Pseudomonas aeruginosa; test: Potentiation of novobiocin-induced antibacterial activity against Pseudomonas aeruginosa PAO1 at 4 ug/ml after 18 hrs by checkerboard assay
[20] = test system: Pseudomonas aeruginosa; test: Potentiation of rifampicin-induced antibacterial activity against Pseudomonas aeruginosa PAO1 at 4 ug/ml after 18 hrs by checkerboard assay
Method in brief: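 Checkerboard in MHB with a 10 × 7 matrix: antibiotic serially diluted along one axis, adjuvant along the other. Inoculum was a 1:50 dilution of a 0.5 McFarland suspension, incubated 18 h at 37 °C and read on a plate reader. Each FIC is the concentration in a no-growth well divided by the MIC alone; FIC index is their sum, with ≤0.5 taken as synergy.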

[21] = test system: Pseudomonas aeruginosa; test: Induction of outer membrane permeabilization in Pseudomonas aeruginosa PAO1 at 32 ug/ml after 30 mins by CFDASE staining based fluorescence assay
Method in brief: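 Log-phase PAO1 washed in PBS, brought to OD600 0.5 and loaded with 100 µM CFDASE for 30 min at 37 °C, then washed. Cells were exposed to agent for 30 min at 37 °C and supernatant fluorescence read at 488/520 nm. Untreated cells were subtracted; 1% Triton X-100 served as positive control.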

[22] = test system: Pseudomonas aeruginosa; test: Induction of cytoplasmic membrane depolarization in Pseudomonas aeruginosa PAO1 up to 300 secs by diSC3-5 staining based fluorescence assay
Method in brief: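 Mid-log PAO1 washed in 5 mM HEPES pH 7.4 with 20 mM glucose and resuspended to OD600 0.05. Cells were loaded with 0.2 mM EDTA and 0.4 µM diSC3-5 for 2 h at 37 °C in the dark, then equilibrated with 100 mM KCl for 30 min. Agent was added and fluorescence followed at 622/670 nm; agents tested at 32 µg/mL.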

[23] = test system: Pseudomonas aeruginosa; test: Disruption of proton motive force in Pseudomonas aeruginosa PAO1 cytoplasmic membrane assessed as repression of bacterial swimming motility at sub-MIC after 20 hrs
Method in brief: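 Swim plates of 0.3% agar with tryptone 5 g/L and NaCl 2.5 g/L, agent mixed into the medium and plates dried 2 h. PAO1 at 1.0 McFarland in 0.85% saline was point-inoculated at the center, and plates incubated 20 h at 37 °C before swim diameter was imaged.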

CN(C)c1ccc(O)c2c1C[C@H]1C[C@H]3[C@H](N(C)C)C(O)=C(C(N)=O)C(=O)[C@@]3(O)C(O)=C1C2=O [MINOCYCLINE]
MIC ([1]; PAO1, 18 h): 8 µg/mL (≈ 17.5 µM) | MIC ([2]; isolate 100036, 18 h): 32 µg/mL (≈ 69.9 µM) | MIC ([3]; isolate 101885, 18 h): 32 µg/mL (≈ 69.9 µM) | MIC ([4]; isolate P259-96918, 18 h): 32 µg/mL (≈ 69.9 µM) | MIC ([5]; isolate P262-101856, 18 h): 256 µg/mL (≈ 560 µM) | MIC ([6]; isolate P264-104354, 18 h): 64 µg/mL (≈ 140 µM) | MIC ([7]; isolate 91433, 18 h): 64 µg/mL (≈ 140 µM) | MIC ([8]; isolate 101243, 18 h): 4 µg/mL (≈ 8.74 µM) | MIC [9]: 1 µg/mL (≈ 2.19 µM) | MIC [10]: 4 µg/mL (≈ 8.74 µM) | MIC [11]: 2 µg/mL (≈ 4.37 µM) | MIC [12]: 2 µg/mL (≈ 4.37 µM) | MIC [13]: 128 µg/mL (≈ 280 µM) | MIC [14]: 128 µg/mL (≈ 280 µM) | Activity [15]: Active | Activity [16]: inactive | Ratio [17]: 16 | mortality at 75 mg/kg [18]: 100%

COLISTIN
MIC [1]: 1 µg/mL | MIC [2]: 2 µg/mL | MIC [3]: 0.5 µg/mL | MIC [4]: 0.5 µg/mL | MIC [5]: 2 µg/mL | MIC [6]: 4 µg/mL | MIC [7]: 4 µg/mL | MIC [8]: > 1020 µg/mL | Activity [19]: Active | Activity [20]: Active | Ratio [17]: 1024 | Activity [21]: Active | Activity [22]: Dose-dependent effect | Activity [23]: Active
